Assay results taken from the M2OR odorant receptor database.

How the values were obtained:
Conditions in all cases: stereoisomer not certain
OR10R2 (Homo sapiens) = biological target: T1, OR10R2 (Homo sapiens) (UniProt Q8NGX6)
T1 sequence (whole entry): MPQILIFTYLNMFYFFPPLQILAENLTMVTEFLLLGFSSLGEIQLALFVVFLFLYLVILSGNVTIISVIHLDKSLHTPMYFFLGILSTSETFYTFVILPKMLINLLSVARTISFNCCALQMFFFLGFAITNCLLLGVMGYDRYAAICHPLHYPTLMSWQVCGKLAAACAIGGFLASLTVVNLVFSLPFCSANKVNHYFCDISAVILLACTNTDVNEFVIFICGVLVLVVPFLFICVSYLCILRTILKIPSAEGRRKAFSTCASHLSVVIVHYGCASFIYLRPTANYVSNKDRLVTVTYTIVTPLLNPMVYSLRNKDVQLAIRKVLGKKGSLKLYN
Method in brief: (§1)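 Transient luciferase assays in mammalian cell lines were common, though methods varied by source. The values come from published papers and their supplementary material, with extra details from the original authors when needed. Responsive refers to a measured signal the original authors judged statistically different from baseline, and non-responsive (inactive) to the remainder.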

OR10S1 (Homo sapiens) = biological target: T2, OR10S1 (Homo sapiens) (UniProt Q8NGN2)
T2 sequence (whole entry): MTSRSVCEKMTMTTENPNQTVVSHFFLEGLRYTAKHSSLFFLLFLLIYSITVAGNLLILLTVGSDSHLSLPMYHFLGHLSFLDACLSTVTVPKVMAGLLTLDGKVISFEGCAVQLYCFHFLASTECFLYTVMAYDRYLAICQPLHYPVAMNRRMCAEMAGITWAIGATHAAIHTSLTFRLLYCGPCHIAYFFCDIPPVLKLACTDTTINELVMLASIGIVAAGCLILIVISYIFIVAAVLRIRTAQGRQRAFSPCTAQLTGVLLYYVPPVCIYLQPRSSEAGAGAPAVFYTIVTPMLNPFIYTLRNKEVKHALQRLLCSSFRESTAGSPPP
Method in brief: as §1

OR10T2 (Homo sapiens) = biological target: T3, OR10T2 (Homo sapiens) (UniProt Q8NGX3)
T3 sequence (whole entry): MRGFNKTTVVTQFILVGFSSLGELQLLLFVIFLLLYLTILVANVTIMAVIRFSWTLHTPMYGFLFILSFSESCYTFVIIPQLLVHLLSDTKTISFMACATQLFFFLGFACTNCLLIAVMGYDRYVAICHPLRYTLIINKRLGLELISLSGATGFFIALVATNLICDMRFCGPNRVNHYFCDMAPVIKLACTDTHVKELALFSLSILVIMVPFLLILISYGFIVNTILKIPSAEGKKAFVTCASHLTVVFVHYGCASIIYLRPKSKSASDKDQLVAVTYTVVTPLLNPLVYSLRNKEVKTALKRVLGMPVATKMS
Method in brief: as §1

OR10V1 (Homo sapiens) = biological target: T4, OR10V1 (Homo sapiens) (UniProt Q8NGI7)
T4 sequence (whole entry): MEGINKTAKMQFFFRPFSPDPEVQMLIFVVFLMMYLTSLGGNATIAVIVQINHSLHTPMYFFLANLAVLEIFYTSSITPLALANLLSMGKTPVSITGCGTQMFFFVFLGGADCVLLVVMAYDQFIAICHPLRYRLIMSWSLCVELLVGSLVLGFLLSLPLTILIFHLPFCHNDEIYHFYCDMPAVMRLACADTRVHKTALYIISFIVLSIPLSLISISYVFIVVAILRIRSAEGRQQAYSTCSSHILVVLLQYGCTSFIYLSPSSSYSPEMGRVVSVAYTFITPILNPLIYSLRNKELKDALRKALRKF
Method in brief: as §1

OR10W1 (Homo sapiens) = biological target: T5, OR10W1 (Homo sapiens) (UniProt Q8NGF6)
T5 sequence (whole entry): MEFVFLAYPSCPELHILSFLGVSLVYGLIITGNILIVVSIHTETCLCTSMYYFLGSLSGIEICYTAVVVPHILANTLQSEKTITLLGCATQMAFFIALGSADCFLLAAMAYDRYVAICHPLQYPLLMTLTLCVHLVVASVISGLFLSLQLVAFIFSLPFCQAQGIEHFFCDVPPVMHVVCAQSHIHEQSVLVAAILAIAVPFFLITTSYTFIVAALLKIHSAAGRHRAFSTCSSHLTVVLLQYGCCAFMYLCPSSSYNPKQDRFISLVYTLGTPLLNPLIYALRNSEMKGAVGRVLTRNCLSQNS
Method in brief: as §1

OR10X1 (Homo sapiens) = biological target: T6, OR10X1 (Homo sapiens) (UniProt Q8NGY0)
T6 sequence (whole entry): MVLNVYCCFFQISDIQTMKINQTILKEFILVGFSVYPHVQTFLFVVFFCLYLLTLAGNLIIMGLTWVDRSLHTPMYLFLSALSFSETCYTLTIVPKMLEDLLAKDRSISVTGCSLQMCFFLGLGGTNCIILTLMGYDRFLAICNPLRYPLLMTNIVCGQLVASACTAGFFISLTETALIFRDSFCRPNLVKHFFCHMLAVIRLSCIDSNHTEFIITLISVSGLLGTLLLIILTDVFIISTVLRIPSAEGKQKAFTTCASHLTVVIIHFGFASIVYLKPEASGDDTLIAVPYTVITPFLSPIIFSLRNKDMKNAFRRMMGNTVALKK
Method in brief: as §1

OR10Z1 (Homo sapiens) = biological target: T7, OR10Z1 (Homo sapiens) (UniProt Q8NGY1)
T7 sequence (whole entry): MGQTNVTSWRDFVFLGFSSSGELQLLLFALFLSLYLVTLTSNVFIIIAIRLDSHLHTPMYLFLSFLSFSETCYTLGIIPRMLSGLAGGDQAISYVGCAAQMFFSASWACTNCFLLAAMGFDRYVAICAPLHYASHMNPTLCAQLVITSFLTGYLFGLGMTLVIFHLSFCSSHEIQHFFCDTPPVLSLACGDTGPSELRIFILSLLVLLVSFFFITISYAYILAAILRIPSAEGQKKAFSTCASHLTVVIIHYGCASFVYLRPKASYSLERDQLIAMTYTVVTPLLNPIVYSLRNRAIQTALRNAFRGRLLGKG
Method in brief: as §1

OR11A1 (Homo sapiens) = biological target: T8, OR11A1 (Homo sapiens) (UniProt Q9GZK7)
T8 sequence (whole entry): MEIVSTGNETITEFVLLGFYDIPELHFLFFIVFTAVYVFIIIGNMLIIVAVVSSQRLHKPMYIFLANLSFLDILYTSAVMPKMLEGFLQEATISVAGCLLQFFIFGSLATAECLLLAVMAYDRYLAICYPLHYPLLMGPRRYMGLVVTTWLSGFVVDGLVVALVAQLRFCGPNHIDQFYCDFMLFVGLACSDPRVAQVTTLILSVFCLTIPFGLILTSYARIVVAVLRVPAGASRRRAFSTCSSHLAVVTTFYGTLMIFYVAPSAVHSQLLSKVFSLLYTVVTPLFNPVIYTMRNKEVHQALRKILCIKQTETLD
Method in brief: as §1

OR11G2 (Homo sapiens) = biological target: T9, OR11G2 (Homo sapiens) (UniProt Q8NGC1)
T9 sequence (whole entry): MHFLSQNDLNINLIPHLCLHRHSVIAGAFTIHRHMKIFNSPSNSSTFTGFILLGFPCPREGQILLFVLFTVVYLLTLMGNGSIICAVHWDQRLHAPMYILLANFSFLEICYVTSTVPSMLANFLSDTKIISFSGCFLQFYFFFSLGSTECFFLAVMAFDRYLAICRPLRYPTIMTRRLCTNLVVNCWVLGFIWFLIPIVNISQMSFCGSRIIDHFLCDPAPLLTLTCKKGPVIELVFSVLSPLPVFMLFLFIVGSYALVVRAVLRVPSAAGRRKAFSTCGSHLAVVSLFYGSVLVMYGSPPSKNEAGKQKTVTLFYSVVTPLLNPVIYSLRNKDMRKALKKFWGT
Method in brief: as §1

OR11H1 (Homo sapiens) = biological target: T10, OR11H1 (Homo sapiens) (UniProt Q8NG94)
T10 sequence (whole entry): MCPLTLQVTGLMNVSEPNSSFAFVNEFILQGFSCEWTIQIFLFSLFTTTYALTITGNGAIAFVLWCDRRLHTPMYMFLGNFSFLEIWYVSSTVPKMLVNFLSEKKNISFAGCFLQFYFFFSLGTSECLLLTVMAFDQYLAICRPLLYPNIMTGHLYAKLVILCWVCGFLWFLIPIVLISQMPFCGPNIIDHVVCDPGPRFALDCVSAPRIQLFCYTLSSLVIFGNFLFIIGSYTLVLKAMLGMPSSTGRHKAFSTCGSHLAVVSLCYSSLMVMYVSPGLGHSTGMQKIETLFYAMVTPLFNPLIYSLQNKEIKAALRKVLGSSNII
Method in brief: as §1

Measured: odorant receptor agonist call;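 also: active if original authors judged signal statistically different from baseline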

CCC(S)C(C)CO (stereo not given)
inactive: all assays above
